PubChem BioAssay AID1800 (The Scripps Research Institute Molecular Screening Center, 2009)
The campaign covered roughly 290,000 compounds. About 1,600 (0.55%) were called active.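 How the source made its calls: active means inhibition above the mean of all tested compounds plus 3 SD, set per campaign (cut at about 35% in these data); inactive means the rest.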 The entries come from a sample that favours actives as a whole.

Tested on: Hepatitis C virus NS3 helicase
Experiment: inhibitors of HCV NS3 helicase, primary screen, biochemical, Cy5 molecular beacon fluorescence (AID 1800);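 further: 0% = DMSO wells and 100% = thioflavine S control wells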
Details: NS3 helicase DNA unwinding, at 10.9 µM, active compounds read high
Method in brief: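 assay system = NS3 helicase fragment of HCV | buffer or medium = MOPS pH 6.5, MgCl2, DTT, Tween20, BSA | timing = 60 min unwinding reaction at 25 °C after ATP addition | signal = Cy5 beacon fluorescence read at start and 1 h | read-out basis = % inhibition of unwinding | control set = low DMSO, high thioflavine S at 110 µM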

Row | Compound | inhibition
1 | COc1ccc(CNC(=O)c2nnn(CC(=O)Nc3cc(C)cc(C)c3)c2N)cc1 | -13.3% (inactive)
2 | COc1ccc(-c2ocnc2C(=O)Nc2ccc3c(c2)CCC3)cc1 | -14.4% (inactive)
3 | CN(C(=O)COC(=O)c1cc(-c2ccco2)nc2ccccc12)C1CCS(=O)(=O)C1 (configuration not stated) | 20.9% (inactive)
4 | C=CCOc1cccc(C2C(C(=O)c3ccc(C)o3)=C(O)C(=O)N2CCCn2ccnc2)c1 (configuration not stated) | -4.21% (inactive)
5 | O=C(CN1C(=O)S/C(=C\c2ccccc2Cl)C1=O)NC1C=CS(=O)(=O)C1 (configuration not stated) | -23.6% (inactive)
6 | Cc1ccc(C2Nc3cccc4cccc(c34)N2)cc1 | 38.8% (active)
7 | COc1ccc2oc(C(=O)NCC(Cc3ccccc3)N(C)C)c(C)c2c1 (configuration not stated) | -39.7% (inactive)
8 | O=C(NC1CCCC1)c1cc(-c2ccccc2)on1 | -12.1% (inactive)
9 | O=C(Cc1ccccc1)NC(=S)Nc1ccc(N2CCCCC2)cc1 | -1.95% (inactive)
10 | COc1ccc(CCn2c(=N)c(C(=O)NCC3CCCO3)cc3c(=O)n4cccc(C)c4nc32)cc1OC (configuration not stated) | 0.37% (inactive)
11 | C=CCSc1nsc(NC(=O)Nc2cccc(C(C)=O)c2)n1 | -3.05% (inactive)
12 | Cc1cccc(NC(=O)NC(=S)NC(=O)c2ccccc2)c1 | 7.16% (inactive)
13 | O=C(c1cccc(-n2cccc2)c1)N1CCN(S(=O)(=O)c2ccc(F)cc2)CC1 | 77% (active)
14 | COc1ccc(-c2nn(-c3ccccc3)cc2/C=C2/SC(=S)N(CCCC(=O)O)C2=O)c(C)c1 | -32.5% (inactive)
15 | Cc1cccc(NC(=O)c2ccc3c(=O)n(CC4CCCO4)c(=S)[nH]c3c2)c1 (configuration not stated) | -9.4% (inactive)
16 | CC1=NN(c2ccc(Cl)c(C(=O)O)c2)C(=O)/C1=C/c1ccc(-c2ccccc2[N+](=O)[O-])o1 | 43.5% (active)
17 | Cc1ccc(NC(=O)[C@H](Cc2ccccc2)NC(=O)C2CCNCC2)cc1 | -12.4% (inactive)
18 | O=C(CNc1cccc(S(=O)(=O)N2CCCCC2)c1)Nc1ccccc1F | -2.03% (inactive)
19 | COc1ccc(S(=O)(=O)N(C)CC(=O)N2CCCC2)cc1 | -9.23% (inactive)

Row | Compound | inhibition
20 | COc1ccc(C(=O)/C=C/c2ccc(OC3CSC3)cc2)cc1 | -2.94% (inactive)
21 | COCCN(C(=O)CCC(=O)Nc1ccccn1)C(C(=O)NCCC(C)C)c1ccc(OC)cc1 (configuration not stated) | 0.66% (inactive)
22 | Cc1ccc(Nc2ncnc3c2cnn3C)c(C)c1 | 5.11% (inactive)
23 | Cc1ccc(OCc2cc(C(=O)N(C)CCn3ccnc3C)no2)cc1C | -14.7% (inactive)
24 | Cc1[nH]n(C(N)=S)c(=O)c1N=Nc1ccc(Cl)cc1Cl | 44.7% (active)
25 | Cc1cc(S(=O)(=O)N2CCOCC2)ccc1OCC(=O)N1CCOCC1 | -4.99% (inactive)
26 | NC(=O)c1nsc(C(=O)N(CCCN2CCOCC2)C(C(=O)NC2CCCCC2)c2ccc(Cl)cc2)c1N (configuration not stated) | 13.6% (inactive)
27 | Cc1ccc(C(CC(=O)O)Nc2nc(N3CCCCC3)nc(N3CCCCC3)n2)cc1 (configuration not stated) | 46.7% (active)
28 | COC(=O)C1=C(C)N(c2ccc(Br)cc2)C(=O)/C1=C\c1ccco1 | 17.4% (inactive)
29 | CCOC(=O)c1nnn(-c2nc(OC)nc(N(C)C)n2)c1-c1ccccc1 | 39.7% (active)
30 | COc1cc(/C=C2/C(=O)NN(c3cccc(Cl)c3)C2=O)cc(Br)c1O | 64.2% (active)
31 | Cc1ccc(C(=O)/C=C/Nc2ccc(S(=O)(=O)Nc3onc(C)c3C)cc2)cc1 | 23.3% (inactive)
32 | COc1cc(CN2CCC(C(N)=O)CC2)ccc1OCc1ccccc1 | -5.96% (inactive)
33 | O=C(CN1CCN(c2ccc(O)cc2)CC1)Nc1cc(S(=O)(=O)N2CCOCC2)ccc1Cl | 13.6% (inactive)
34 | Cc1ccc(C(c2nnnn2CS(=O)(=O)c2ccc(C)cc2)N2CCC(C)CC2)cc1 (configuration not stated) | -6.3% (inactive)
35 | COc1ccc(CN(C)C(C)C(=O)NC2CCCc3ccccc32)cc1 (configuration not stated) | -16.3% (inactive)
36 | CCOc1ccc(N(C)S(=O)(=O)c2cnc[nH]2)cc1 | 4.43% (inactive)
37 | COc1cccc(NC(=O)c2ccccc2N(Cc2ccccc2)S(C)(=O)=O)c1 | 0.24% (inactive)
38 | CN(C)S(=O)(=O)c1cccc(-c2nn(-c3ccccc3)cc2/C=C2\SC(=S)N(CC(=O)O)C2=O)c1 | 9.49% (inactive)

Row | Compound | inhibition
39 | CC(=O)C1=C(O)C(=O)N(c2cccnc2)C1c1ccc([N+](=O)[O-])cc1 (configuration not stated) | -3.05% (inactive)
40 | CCN(CC)C(=O)COc1coc(CN2CCN(Cc3ccccc3)CC2)cc1=O | -0.99% (inactive)
41 | COC(=O)C1=C(O)/C(=C/c2ccc(OCC(=O)Nc3ccccc3)cc2)N=C1C | -4.57% (inactive)
42 | CCN(CC)CCOc1ccc2c(c1)C(=NNC(=O)c1ccccn1)c1cc(OCCN(CC)CC)ccc1-2 | 41% (active)
43 | O=C(OCC1O[C@@H](OC(=O)c2cc(O)c(O)c(O)c2)[C@@H](OC(=O)c2cc(O)c(O)c(O)c2)[C@@H](OC(=O)c2cc(O)c(O)c(O)c2)[C@@H]1OC(=O)c1cc(O)c(O)c(O)c1)c1cc(O)c(O)c(O)c1 (some centres not stated) | 63.6% (active)
44 | Cc1ccc(S(=O)(=O)N/N=C\c2cc3c(cc2[N+](=O)[O-])OCO3)cc1 | 54.2% (active)
45 | CCOc1ccc(C(C(=O)NCCOC)N(CCOC)C(=O)CCC(=O)Nc2ccccn2)cc1 (configuration not stated) | 38.9% (active)
46 | Cc1ccc2nc3c(cc(C(=O)NCCc4ccccc4)c(=N)n3CC3CCCO3)c(=O)n2c1 (configuration not stated) | -6.17% (inactive)
47 | COc1cc2c(cc1OC)CN(CC(=O)Nc1ccc(F)cc1)CC2 | -2.51% (inactive)
48 | CCSc1nsc(NC(=O)Nc2ccccc2OC)n1 | -3.36% (inactive)
49 | Cc1ccc(-c2nn(-c3ccccc3)cc2/C=C2\SC(=S)N(CCCCCC(=O)O)C2=O)o1 | 45.9% (active)
50 | CCn1cc(C(=O)OCC(=O)Nc2cccc(C)c2)c(=O)c2ccc(C)nc21 | 4.57% (inactive)
51 | CS(=O)(=O)C1=NN2C(=N)/C(=C\c3ccc(OCCOc4ccccc4)cc3)C(=O)N=C2S1 | 7.31% (inactive)
52 | Cc1cc2nc3c(=O)n(Cc4ccccc4)c(=O)[nH]c3nc2cc1N | -1.52% (inactive)
53 | Cc1cccc(NC(=O)c2sc3nc(N4CCOCC4)c4c(c3c2N)CCCC4)c1 | 18.7% (inactive)
54 | COc1cccc(NC(=O)CSc2nnc(Cc3ccc(OC)c(OC)c3)o2)c1 | -10.1% (inactive)
55 | COc1cccc(CNC(=O)c2nnn(CC(=O)Nc3cc(C)ccc3C)c2N)c1 | 8.19% (inactive)
56 | Cc1ccc(OCC(=O)Nc2ccccc2Sc2ccc(Cl)cc2)c([N+](=O)[O-])n1 | -5.04% (inactive)
57 | CCOC(=O)c1c(-c2ccccc2)oc2ccc(OCC(N)=O)cc12 | -0.28% (inactive)
